IMP-1 inhibitor: blocks Pseudomonas aeruginosa IMP-1 metallo-beta-lactamase; purified IMP-1, nitrocefin hydrolysis, epi-absorbance fluorescence; inhibition, % at 5.6 µM; actives 0.45% (n = 290,000); AID 1556;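 active = inhibition above the mean plus 3 SD of all compounds in the same screening run, cut at about 4.5% in these data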
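Test system: recombinant IMP-1 enzyme, purified / Medium: HEPES buffer pH 7.1 with ZnSO4 and Brij 35 / Doses: single dose, 5.6 µM / Times: 25 °C, 15 min preincubation, 25 min reaction / Detection: Epi-absorbance via hydrolysed-nitrocefin quenching of white-plate fluorescence, 480/530 nm, EDTA stop / Evaluation: percent inhibition from optical density relative to buffer-blank wells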
PAFAH2 FP inh: PAFAH2 (human) inhibition; recombinant PAFAH2, FP-rhodamine activity probe, fluorescence polarization; Q99487; inhibition, % at 3.39 µM; actives 0.99% (n = 340,000);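 active = inhibition above the mean over all tested compounds plus 3 SD, cut at about 30% in these data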;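 also: inhibitors block probe labeling of enzyme so polarization drops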
pPAFAH inh: inhibitors of human plasma PAF acetylhydrolase (pPAFAH) | Q13093 | recombinant pPAFAH, FP-rhodamine probe fluorescence polarization | AID 463082 | inhibition, % at 3.39 µM | actives 1.5% (n = 330,000);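 active = inhibition above the mean inhibition across the screen plus 3 SD, cut at about 25% in these data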;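 also: inhibitors block binding of the rhodamine activity-based probe so polarization drops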
Target sequence (Q13093 whole entry, looked up): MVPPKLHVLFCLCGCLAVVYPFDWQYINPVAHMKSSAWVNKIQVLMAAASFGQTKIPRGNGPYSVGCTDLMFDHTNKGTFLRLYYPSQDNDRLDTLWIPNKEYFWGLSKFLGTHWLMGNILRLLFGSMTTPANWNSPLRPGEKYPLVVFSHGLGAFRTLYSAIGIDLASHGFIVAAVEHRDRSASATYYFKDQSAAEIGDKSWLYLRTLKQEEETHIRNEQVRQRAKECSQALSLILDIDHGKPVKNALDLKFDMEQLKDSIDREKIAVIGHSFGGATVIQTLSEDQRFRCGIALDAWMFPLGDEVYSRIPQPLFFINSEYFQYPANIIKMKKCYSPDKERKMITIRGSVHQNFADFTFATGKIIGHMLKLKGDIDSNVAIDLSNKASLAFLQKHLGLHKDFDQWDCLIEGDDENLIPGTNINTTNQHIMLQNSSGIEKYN
VIM-2 inh: blocks Pseudomonas aeruginosa VIM-2 metallo-beta-lactamase; actives 0.89% (n = 290,000); inhibition, % at 5.6 µM; AID 1527; purified VIM-2, nitrocefin hydrolysis, epi-absorbance fluorescence;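 active = inhibition above the mean of all tested compounds plus 3 SD, cutoff set per screening run, cut at about 7.5% in these data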;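 also: red hydrolysis product quenches plate fluorescence so inhibitors raise well fluorescence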
PAFAH1B2 FP inh: blocks human PAF acetylhydrolase 1b catalytic subunit 2; recombinant PAFAH1B2, FP-rhodamine activity probe, fluorescence polarization; actives 1.2% (n = 340,000); P68402; inhibition, % at 3.39 µM;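 active = inhibition above the mean of all tested compounds plus 3 SD, cut at about 24% in these data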
PAFAH1B3 inh: blocks human PAF acetylhydrolase 1B catalytic subunit 3 | Q15102 | recombinant PAFAH1B3, FP-rhodamine probe, fluorescence polarization | inhibition, % at 3.39 µM | actives 0.28% (n = 340,000) | AID 492972;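 active = inhibition above the screen-wide average of all tested compounds plus 3 SD, cut at about 25% in these data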
Target sequence (Q15102 whole entry, looked up): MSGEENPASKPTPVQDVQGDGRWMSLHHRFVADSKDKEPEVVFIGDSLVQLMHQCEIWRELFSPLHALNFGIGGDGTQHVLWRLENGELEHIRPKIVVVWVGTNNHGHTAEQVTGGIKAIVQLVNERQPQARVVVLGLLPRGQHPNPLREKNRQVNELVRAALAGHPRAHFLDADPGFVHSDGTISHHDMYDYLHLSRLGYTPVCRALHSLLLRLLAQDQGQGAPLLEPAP
Numbers stand for hits; ! = not confirmed by another sample. Shown are actives, neighbours in structure and some others; about 3.6% of the full set was active somewhere.

For O=C(COC(=O)c1cc(Cl)ccc1Cl)NC1CCCC1 the results were IMP-1 inhibitor inactive, PAFAH2 FP inh inactive, pPAFAH inh inactive, VIM-2 inh inactive, PAFAH1B2 FP inh inactive and PAFAH1B3 inh inactive.
Screening Cc1ccc(N)cc1NC(=O)CN1CCOCC1 returned IMP-1 inhibitor inactive, PAFAH2 FP inh inactive, pPAFAH inh inactive, VIM-2 inh inactive, PAFAH1B2 FP inh inactive and PAFAH1B3 inh inactive.
`CCC(=O)OC1(C)C(=O)C=C2C=C(CCCCNC(=O)OC(C)(C)C)OC=C2C1=O` (configuration not stated) gave pPAFAH inh 30.1.
Screening Cc1ccc(Cl)cc1NC1=C/C(=N\S(=O)(=O)c2cccs2)c2ccccc2C1=O returned IMP-1 inhibitor inactive, PAFAH2 FP inh 31.4, pPAFAH inh 25.1, VIM-2 inh inactive, PAFAH1B2 FP inh 27.6! and PAFAH1B3 inh 57.8.
Screening CN(C)S(=O)(=O)c1cccc(C(=O)Nc2cc(Cl)ccc2O)c1 returned IMP-1 inhibitor inactive, PAFAH2 FP inh inactive, pPAFAH inh inactive, VIM-2 inh inactive, PAFAH1B2 FP inh 24 and PAFAH1B3 inh inactive.
O=C(COc1ccc(F)cc1)NCC1(N2CCCCC2)CCCCC1 was read as PAFAH2 FP inh inactive, PAFAH1B2 FP inh inactive and PAFAH1B3 inh inactive.
Screening OCCN(CCO)c1nc(N2CCCCC2)c2nc(N(CCO)CCO)nc(N3CCCCC3)c2n1 returned IMP-1 inhibitor 12, PAFAH2 FP inh inactive, pPAFAH inh inactive, VIM-2 inh inactive, PAFAH1B2 FP inh inactive and PAFAH1B3 inh inactive.
For C/C=C/c1ccc(OCCOc2cc(C=O)ccc2OC)c(OC)c1 the results were IMP-1 inhibitor inactive, PAFAH2 FP inh inactive, pPAFAH inh 28, VIM-2 inh inactive, PAFAH1B2 FP inh inactive and PAFAH1B3 inh inactive.
For COC(=O)CCN(c1ccccc1)S(=O)(=O)c1cc(-c2cc(C)no2)ccc1OC the results were IMP-1 inhibitor inactive, PAFAH2 FP inh inactive, pPAFAH inh inactive, VIM-2 inh inactive, PAFAH1B2 FP inh inactive and PAFAH1B3 inh inactive.
`CCOC(=O)/C(=C/C=C1\Sc2cc(OCC)c(OCC)cc2N1CC)C(C)=O` gave IMP-1 inhibitor 6.2, PAFAH2 FP inh inactive, pPAFAH inh inactive, VIM-2 inh inactive, PAFAH1B2 FP inh inactive and PAFAH1B3 inh inactive.
COc1ccc(CN(C)C(C)C(=O)Nc2ccc(S(=O)(=O)N3CCCCC3)cc2)cc1F (configuration not stated) was read as PAFAH2 FP inh inactive, pPAFAH inh inactive, PAFAH1B2 FP inh inactive and PAFAH1B3 inh inactive.
For CC(C)C[C@@H](CN)NC(=O)c1nc[nH]c1C(=O)N[C@@H](CC(C)C)C(=O)CNC[C@H](C)NC(=O)c1nc[nH]c1C(=O)N[C@@H](CC(C)C)C(=O)O the results were PAFAH2 FP inh inactive, PAFAH1B2 FP inh inactive and PAFAH1B3 inh inactive.
`COc1ccc(CCC(=O)NNC(=O)c2cc(Cl)ccc2OC)cc1` gave IMP-1 inhibitor inactive, PAFAH2 FP inh inactive, pPAFAH inh inactive, VIM-2 inh inactive, PAFAH1B2 FP inh inactive and PAFAH1B3 inh inactive.
Screening CCOc1cc(C(=O)OC(C)C(=O)Nc2ncc(Cl)cc2Cl)ccc1OCC(=O)N1CCOCC1 (configuration not stated) returned IMP-1 inhibitor inactive, PAFAH2 FP inh inactive, pPAFAH inh inactive, VIM-2 inh inactive, PAFAH1B2 FP inh inactive and PAFAH1B3 inh inactive.
Screening O=C(COC(=O)c1ccc([N+](=O)[O-])o1)NCc1ccc(F)cc1 returned PAFAH2 FP inh inactive, pPAFAH inh inactive, PAFAH1B2 FP inh inactive and PAFAH1B3 inh inactive.
For COc1cccc(CC(=O)OCC(=O)NC2(C#N)CCCC2)c1 the results were PAFAH2 FP inh inactive, pPAFAH inh inactive, PAFAH1B2 FP inh inactive and PAFAH1B3 inh inactive.
For COc1ccc(-c2nc(CS(=O)CC(=O)NCCN3CCCCC3C)c(C)o2)cc1OC (configuration not stated) the results were IMP-1 inhibitor inactive, PAFAH2 FP inh inactive, pPAFAH inh inactive, VIM-2 inh inactive, PAFAH1B2 FP inh inactive and PAFAH1B3 inh inactive.
For CC(=O)c1sc(NC(=O)C2CCN(C(=O)c3ccc(F)cc3)CC2)nc1-c1ccccc1 the results were PAFAH2 FP inh inactive, pPAFAH inh inactive, PAFAH1B2 FP inh inactive and PAFAH1B3 inh inactive.
For COc1cc(/C=N\NC(=O)c2ccc(Cn3cc(Br)c([N+](=O)[O-])n3)o2)cc(OC)c1O the results were IMP-1 inhibitor inactive, PAFAH2 FP inh inactive, pPAFAH inh 27, VIM-2 inh inactive, PAFAH1B2 FP inh inactive and PAFAH1B3 inh inactive.
Screening CCOC(=O)c1c(NC(=O)CN2C(=O)CN(C)C2=O)sc(C)c1C returned IMP-1 inhibitor 11, PAFAH2 FP inh inactive, pPAFAH inh inactive, VIM-2 inh inactive, PAFAH1B2 FP inh inactive and PAFAH1B3 inh inactive.
Screening Cc1cccc(C(=O)Nc2sc(-c3ccccc3)cc2C(=O)O)c1 returned IMP-1 inhibitor inactive, PAFAH2 FP inh inactive, pPAFAH inh 34, VIM-2 inh inactive, PAFAH1B2 FP inh 33 and PAFAH1B3 inh inactive.
For COc1ccc(C2=NN(c3nc(-c4ccc(CNC(C)=O)cc4)cs3)C(c3ccco3)C2)cc1 (configuration not stated) the results were IMP-1 inhibitor inactive, PAFAH2 FP inh inactive, pPAFAH inh 25, VIM-2 inh inactive, PAFAH1B2 FP inh inactive and PAFAH1B3 inh inactive.
COc1cc(Br)c(CN2CCCN(C)CC2)cc1OC was read as IMP-1 inhibitor inactive, PAFAH2 FP inh inactive, pPAFAH inh inactive, VIM-2 inh inactive, PAFAH1B2 FP inh inactive and PAFAH1B3 inh inactive.
Screening COc1cc(OC)cc(C(=O)NC2CC3CCC(C2)N3C)c1 (configuration not stated) returned PAFAH2 FP inh inactive, pPAFAH inh inactive, PAFAH1B2 FP inh inactive and PAFAH1B3 inh inactive.
Screening NC(=O)C1CC(=O)N(c2ccc(OCc3ccc(Cl)cc3)cc2)C1 (configuration not stated) returned IMP-1 inhibitor inactive, PAFAH2 FP inh inactive, pPAFAH inh inactive, VIM-2 inh inactive, PAFAH1B2 FP inh 28.1 and PAFAH1B3 inh inactive.
Screening O=C(c1ccc(Cl)cc1Cl)N1CCC(C(=O)N2CCOCC2)CC1 returned IMP-1 inhibitor inactive, PAFAH2 FP inh inactive, pPAFAH inh inactive, VIM-2 inh inactive, PAFAH1B2 FP inh inactive and PAFAH1B3 inh inactive.
`COc1ccc(Sc2nc(-c3ccccn3)ncc2OC)cc1` gave IMP-1 inhibitor inactive, PAFAH2 FP inh inactive, pPAFAH inh inactive, VIM-2 inh 7.9, PAFAH1B2 FP inh inactive and PAFAH1B3 inh inactive.
For O=C(CCCCCBr)N1CCC(CC2CC(c3cccc(Br)c3)=NO2)(C(=O)NCC2CCCCC2)CC1 (configuration not stated) the results were IMP-1 inhibitor inactive, PAFAH2 FP inh inactive, pPAFAH inh 25, VIM-2 inh inactive, PAFAH1B2 FP inh inactive and PAFAH1B3 inh inactive.
Screening Cn1c(SCC(=O)NCCc2ccccc2)ncc(C(=O)Nc2ccccc2)c1=O returned PAFAH2 FP inh inactive, pPAFAH inh inactive, PAFAH1B2 FP inh inactive and PAFAH1B3 inh inactive.
